Source: ChEMBL document CHEMBL3108685, “Exploring the chemical space of G-quadruplex binders: discovery of a novel chemotype targeting the human telomeric sequence” (J Med Chem, 2013)
The source made the active and inactive calls. No cut-off for these calls is given here.

Experiments:
[1] = species on record: Homo sapiens; experiment: Binding affinity to human kit2 G-quadruplex DNA assessed as change in melting temperature at 10 uM by FRET assay
Procedure, shortened: (§1)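 FRET melting: target oligos labelled 5′-DABCYL / 3′-fluorescein, 0.25 μM, with ligand in 50 mM potassium buffer (10 mM LiOH, 50 mM KCl, pH 7.4). Samples denatured at 95 °C for 5 min, cooled slowly overnight, then ramped to 90 °C and back to 30 °C at 0.2 °C/min. Excitation 488 nm, emission 520 nm. Tm taken from first derivative; at least three repeats, errors ±0.2 °C.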

[2] = species on record: Homo sapiens; experiment: Binding affinity to human c-myc G-quadruplex DNA assessed as change in melting temperature at 10 uM by FRET assay; procedure, shortened: as §1
[3] = species on record: Homo sapiens; experiment: Binding affinity to human TBA G-quadruplex DNA assessed as change in melting temperature at 10 uM by FRET assay; procedure, shortened: as §1
[4] = species on record: Homo sapiens; experiment: Binding affinity to human kit1 G-quadruplex DNA assessed as change in melting temperature at 10 uM by FRET assay; procedure, shortened: as §1
[5] = tested on: BJ; experiment: Induction of DNA damage response in human BJ cells expressing human TERT assessed as phosphorylation of gamma H2AX at 1 uM after 24 hrs by DAPI staining-based immunofluorescence analysis; format: cell-based
Procedure, shortened: (§2)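 BJ-HELT and BJ-hTERT fibroblasts grown in D-MEM with 10% FCS and 2 mM glutamine, exposed to 1 μM for 24 h. Cells fixed in 2% formaldehyde, permeabilized with 0.25% Triton X-100, stained with anti-γH2AX plus FITC secondary, and counterstained with DAPI. 200 cells scored on triplicate slides. Mean ± SD of at least three experiments.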

[6] = species on record: Homo sapiens; experiment: Binding affinity to human Tel24 G-quadruplex DNA assessed as change in melting temperature up to 20 uM by FRET assay; procedure, shortened: as §1
[7] = tested on: BJ; experiment: Induction of DNA damage response in human BJ cells expressing SV40 early region protein HELT assessed as phosphorylation of gamma H2AX at 1 uM after 24 hrs by DAPI staining-based immunofluorescence analysis relative to control; format: functional; procedure, shortened: as §2
[8] = species on record: Homo sapiens; experiment: Displacement of thiazole orange from human Tel24 G-quadruplex DNA up to 28 uM by fluorescent intercalator displacement assay
Procedure, shortened: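 Tel24 unlabelled (0.6 μM) preloaded with thiazole orange (1.2 μM) in 10 mM Tris, 50 mM KCl, pH 7.4. Ligand added in increasing amounts and fluorescence emission followed. Displacement % = 100 − (F/F0 × 100), with F0 the signal before ligand, plotted against concentration. At least three repeats, each in triplicate.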

[9] = tested on: HT-29; experiment: Induction of apoptosis in human HT-29 cells assessed as late apoptotic cells at 2 uM measured on day 5 by Annexin V/propidium iodide staining-based flow cytometric analysis (reference value: 10%); format: functional
[10] = tested on: HeLa; experiment: Cytotoxicity against human HeLa cells assessed as inhibition of cell survival after 4 days by clonogenic assay; format: functional, cell-based
Procedure, shortened: (§3)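 Cells seeded at 5 × 10^2 per 60 mm dish and treated 24 h later across a dose series for 4 days, then colony formation scored. Surviving fraction = treated/control absolute survival. IC50 from dose–response. Mean ± SD of three independent experiments.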

[11] = species on record: Homo sapiens; experiment: Binding affinity to human Tel24 G-quadruplex DNA assessed as change in DNA topology by CD spectroscopic analysis
Procedure, shortened: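 CD spectra recorded at 25 °C, 220–320 nm, on annealed Tel24 (40 μM) with or without an excess of ligand. Buffer 10 mM Tris-HCl, 50 mM KCl, pH 7.4; 1 mm path length. Average of three scans, buffer baseline subtracted. Time constant 4 s, bandwidth 2 nm, scan rate 20 nm min−1.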

[12] = tested on: U2OS; experiment: Cytotoxicity against human U2OS cells assessed as inhibition of cell survival after 4 days by clonogenic assay; format: functional, cell-based; procedure, shortened: as §3
[13] = tested on: HT-29; experiment: Cell cycle arrest in human HT-29 cells assessed as accumulation at subG1 phase at 2 uM by […]propidium iodide staining-based flow cytometric analysis; format: functional; settings: TDE = time-dependent effect
Procedure, shortened: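 HT29 cells cultured with or without 2 μM and sampled on days 4, 5 and 6. Cells fixed in 70% ethanol, stained 30 min at room temperature in the dark with PI (50 μg/mL) plus RNase A, and analysed by flow cytometry (20000 events). Sub-G1 fraction taken as the apoptotic measure.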

[14] = tested on: HT-29; experiment: Cytotoxicity against human HT-29 cells assessed as inhibition of cell survival after 4 days by clonogenic assay; format: functional, cell-based; procedure, shortened: as §3
[15] = tested on: HT-29; experiment: Induction of apoptosis in human HT-29 cells assessed as early apoptotic cells at 2 uM measured on day 5 by Annexin V/propidium iodide staining-based flow cytometric analysis (reference value: 4%); format: functional
[16] = species on record: Homo sapiens; experiment: Binding affinity to human Tel24 G-quadruplex DNA at 2:1 ligand/DNA ratio by NMR analysis
[17] = tested on: BJ; experiment: Induction of telomere dysfunction induced foci in human BJ cells expressing SV40 early protein HELT assessed as increase in gamma H2AX/TRF1 co-localization at 1 uM by deconvolution microscopy relative to control; format: functional
Procedure, shortened: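 BJ-HELT fibroblasts given 1 μM, then double immunofluorescence for γH2AX and TRF1 with DAPI, imaged by deconvolution microscopy. In a single plane, 30 γH2AX-positive cells scored; cells with at least four γH2AX/TRF1 colocalizations counted as TIF-positive. Mean TIFs per nucleus also scored. Mean ± SD, three experiments.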

[18] = species on record: Homo sapiens; experiment: Binding affinity to human Tel24 G-quadruplex DNA assessed as change in melting temperature at 10 uM by FRET assay; procedure, shortened: as §1
[19] = tested on: BJ; experiment: Cytotoxicity against human BJ cells expressing human TERT assessed as cell viability up to 3 uM after 4 days by MTT assay; format: cell-based; settings: 96 h
Procedure, shortened: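 BJ-hTERT cells seeded at 3 × 10^3 per well and treated 24 h later with 0, 1, 2 or 3 μM for 4 days. MTT (5 mg/mL stock in PBS) added, followed by 4 h at 37 °C. Formazan dissolved in isopropanol and OD read at 540 nm. Mean ± SD of three experiments.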

Activity [1] | Activity [2] | Activity [3] | Activity [4] | Activity [6] | Activity [8] | SMILES | Activity [5] | Activity [7] | further results
inactive | inactive | inactive | inactive |  |  | Cc1cc(NC(=O)c2cc(-c3ccccc3O)no2)nn1CC(=O)N1CCOCC1 |  |  | 
inactive | inactive | inactive | inactive | inactive | inactive | Clc1ccc2[nH]c(-c3ccc(OCCCN4CCN(c5ccccc5)CC4)cc3)nc2c1 | Non-toxic | Active | 
 |  |  |  |  | Active | Cn1c(=O)c2cc(C(=O)NCCN3CCC(Cc4ccccc4)CC3)sc2c2ccccc21 | Non-toxic | 60% | Activity [9]: 30%; Activity [10]: Dose-dependent effect; IC50 ([10]; 96 h): 1000 nM; ΔTm [6]: 11 °C; Activity [11]: Active; Activity [12]: Dose-dependent effect; IC50 ([12]; 96 h): 1000 nM; Activity [13]: tde; Activity [14]: Dose-dependent effect; IC50 ([14]; HT-29, 96 h): 1000 nM; Activity [15]: 37%; Activity [16]: Active; Activity [17]: <=50%; Activity [18]: Active; Activity [19]: Non-toxic
inactive | inactive | inactive | inactive | inactive | inactive | COc1ccc(NC(=O)c2ccc(CN3CCC(Cc4ccccc4)CC3)cc2)cc1OC | Non-toxic | Active | 
